Apaf-1 act: human Apaf-1 activation; O14727; Apaf-1 apoptosome caspase-3 activation, DEVD-Rh110 fluorescence; active compounds read low; activity change, negative = activation, % at 20 µM; hit rate 0.31% among 330,000; AID 489031;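 active = activity change at or below -40% at 20 µM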
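System: Reconstituted apoptosome of Apaf-1, cytochrome c, caspase-9, procaspase-3 | Reagent: dATP, cytochrome c, and (Z-DEVD)2-Rh110 caspase-3 substrate | Times: 30 min compound preincubation and 50 min reaction, both room temperature | Detection: Caspase-3-released Rh110 fluorescence, 540 nm emission, 480 nm excitation | Measure: Caspase-3 activity via Apaf-1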
Rh110 interf act: counter-screen for Apaf-1 activators: fluorescence interference | AID 504616 | shares compounds with Apaf-1 act | 980 tested, under 10 active | fluorescence interference (activity change), % at 20 µM, hits read low | Rh110 fluorescence interference, quenched caspase reaction, Ex480/Em540;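 active = mean activity change at or below -40% when tested at 20 µM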
Apaf-1 act conf: Apaf-1 (human) activation, single-dose confirmed; shares compounds with Apaf-1 act; reconstituted apoptosome caspase-3 activity, DEVD-Rh110 fluorescence; active compounds read low; activity change, negative = activation, % at 20 µM; hit rate 5% among 980;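 active = mean activity change at or below -40%, meaning activation of 40% or more, at 20 µM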
* = called active by the depositor; nt = not tested or not shown. Only a sample is shown.

SMILES	Apaf-1 act	Rh110 interf act	Apaf-1 act conf
COC(=O)c1ccc(C(=O)OC)c(NC(=O)CN2CCN(c3ccccc3)CC2)c1	-191*	-1	12
Cc1[nH]c(=O)[nH]c(=O)c1S(=O)(=O)Nc1ccc(F)cc1F	-265*	4	7
CCCCCCCCCCCCN1[C@@H](CC(=O)O)c2cc(C(F)(F)F)ccc2S1(=O)=O	41	nt	nt
O=C(/C=C/Nc1ccc(F)c(F)c1)c1ccc(Br)cc1	-103*	4	15
C=CC(=O)Nc1ccc(CN2C(=O)N(c3c(Cl)c(OC)cc(OC)c3Cl)Cc3cnc(NCCCCN(CC)CC)nc32)cc1	63	nt	nt
CN(C)c1cccc2c1c(NC(=O)c1ccc(F)cc1)nn2C	92	nt	nt
N#CC1(NC(=O)COC(=O)c2cc(O)c3ccccc3c2O)CCCCC1	73	nt	nt
COc1ccc2ccccc2c1C1CC(=O)N2CN(Cc3ccco3)CSC2=C1C#N (centres undefined)	52	nt	nt
CNC(=S)N(Cc1cc2ccc(OC)cc2[nH]c1=O)CC1CCCO1 (centres undefined)	-183*	5	15
N#Cc1c(N(CCO)CCO)nc(N)c2c(N)nc3c(c12)CC(=O)N3Cc1cccs1	73	nt	nt
CCOC(=O)c1ccc(N=c2sc(C(=O)OC)cc(=O)n2CCCN2CCOCC2)cc1	2	nt	nt
CN1c2cccc3cccc(c23)N(C)C1(C)C	46	nt	nt
Cc1ccc(-n2c(O)c(/C=N/Nc3ccc(S(=O)(=O)N4CCOCC4)cc3[N+](=O)[O-])c3ccccc3c2=O)c(C)c1	51	nt	nt
CCCN1CCN(C(=S)Nc2ccccc2C(F)(F)F)CC1	-81*	3	13
Cc1cc(C)c(S(=O)(=O)/N=C2\C=C(Nc3ccc(C(=O)O)cc3)C(=O)c3ccccc32)c(C)c1	89	nt	nt
Oc1c(Br)cc(Br)cc1CNc1cccc2cccnc12	92	nt	nt

Bioassay records as filed in PubChem.
